Most compounds without a hit are left out; they make up all but 2.3% or so of the library.
GPR7 antagonist = blocks human GPR7 receptor signaling | P48145 | GPR7-expressing cells, fluorescence antagonist assay | inhibition, % at 4.4 µM | hit rate 1.1% among 290,000 | AID 1861; in the data active = inhibition above about 16%, passing the limit was not always enough;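 note: cells stimulated with the agonist NPW; 0% = agonist with vehicle and 100% = vehicle without agonist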
CHT block = inhibitors of human choline transporter CHT; B-score at 10 µM; Q9GZV3; CHT-expressing cells, membrane potential dye, choline response; stronger effect = lower value; hit rate 0.86% among 310,000;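 active = B-score over 3 SD under the library average, and starting fluorescence ratio not unusually high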;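 note: choline stimulus applied at its EC90 after an EC20 pre-addition; B-score computed on integrated fluorescence ratio after choline addition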
pCIP destab = lowers stability of the mouse p/CIP coactivator protein; Q05BA5; F442A p/CIP-EGFP cells, EGFP fluorescence, 16 h; decrease of EGFP signal, % at 10 µM; hit rate 0.01% among 290,000; AID 1984;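 active = EGFP signal decrease of at least 30% at 10 µM or well 3 SD below plate mean, unless failing retest; inactive = the rest, including hits failing retest or dose response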
CHT allo act = allosteric activators of human choline transporter CHT | Q9GZV3 | CHT-expressing cells, membrane potential dye, choline EC20; stronger effect = higher value; LV-AA mutant CHT in HEK293 cells | B-score at 10 µM | hit rate 0.49% among 310,000 | AID 488977;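 active = initial fluorescence not abnormally high and integrated response B-score, plate-corrected, over 3 SD above library mean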
T cell modulator = T cell immune modulators affecting CD8 T cell-vesicle binding | 2C CD8+ T cell-vesicle binding, flow cytometry; stronger effect = lower value | response (vesicle binding), % at 7 µM | hit rate 0.068% among 330,000 | AID 2052;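 active = response, share of CD8 T cells binding vesicles, and their 90th percentile fluorescence all below set limits, cut at about 80% in these data, passing the limit was not always enough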;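 note: values below 100% mean blocked vesicle binding to the CD8+ T cells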
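Test system: purified 2C TCR transgenic mouse naive CD8+ T cells. Probe or stimulus: QL9-peptide-loaded Drosophila micro-vesicles bearing Ld, ICAM-1 and B7-1. Incubation: binding step 1.5 h, 37 °C, antibody labelling 20 min, ice. Measured by: flow cytometry of vesicle-bound cells.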
Pemphigus Ab inh = inhibitors of pemphigus antibody binding to human desmoglein-3. P32926. DSG3-coupled beads, scFv-anti-DSG3-GFP binding, flow cytometry; stronger effect = lower value. binding (percent of control), % at 10 µM. hit rate 0.48% among 310,000. AID 588358;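 active = binding more than 3 SD below its plate's average and above zero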
CHT inh conf = confirmation of human choline transporter CHT inhibitors; shares compounds with CHT block; hit rate 70% among 2,400; CHT activity remaining % of control (stronger effect = lower value), % at 10 µM; CHT-expressing cells, choline membrane potential dye; LV-to-AA substituted CHT, HEK293 cells;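 active = choline transporter activity left, mean of duplicates at 10 µM, below buffer-only control mean minus 3 SD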;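 note: depolarization triggered by choline at its EC90 following an EC20 pre-addition; 0% = hemicholinium-3 full block and 100% = buffer-only control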
HEK293 MPD ctr = CHT inhibitor counter-screen hit in parental HEK293 cells; shares compounds with CHT block; membrane potential dye, choline response; active = decrease or increase beyond buffer ±3SD; membrane potential ratio readout (active if shifted either direction beyond buffer ±3SD; no single direction) at 10 µM; hit rate 4% among 2,400; AID 493222;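 note: parental cells lack the transporter so any hit is non-specific; ratio is peak minus trough fluorescence over baseline after EC90 choline challenge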
Starred values were filed as active, the others as inactive; i = inactive; x = not tested or not shown.

SMILES	GPR7 antagonist	CHT block	pCIP destab	CHT allo act	T cell modulator	Pemphigus Ab inh	CHT inh conf	HEK293 MPD ctr
Cc1ccc([C@H]2N[C@]3(CCCN(Cc4ccco4)C3=O)[C@H]3C(=O)N(C)C(=O)[C@@H]23)cc1	x	x	x	x	x	111.3	x	x
Clc1ccccc1CNCc1ccc2c(c1)OCO2	x	x	x	x	x	100.3	x	x
COc1ccc(NC(=S)NC(NC(=O)c2cccc(Cl)c2)C(Cl)(Cl)Cl)c([N+](=O)[O-])c1 (centres undefined)	-3.9	i	-7.2	i	332.6	103.8	x	x
COc1ccc(C(=O)NCc2ccon2)cc1OC1CCN(C(C)C)CC1	-3.6	-7.3*	3.9	i	146.3	106.9	34.0%*	i
COc1ccc(S(=O)(=O)Nc2ccc3c(c2)C(=O)N([C@H](C)CO)C[C@H](C)[C@@H](CN(C)C(=O)Nc2c(C)noc2C)O3)cc1	x	x	x	x	189.6	101.8	x	x
CCOC(=O)c1c(C)c(C(=O)N2CCc3ccccc3C2)c(C)n1CC	-4.3	-5.84*	-9.2	i	288.7	98.8	38.6%*	i
Cc1nccn1C[C@@H]1CCc2c(c3ccccc3n2C)C1=O	-3.2	-5.75*	5.9	i	571.0	x	11.6%*	i
Cc1nccn1CC1CCc2c(c3ccccc3n2C)C1=O (centres undefined)	-3.8	-6.66*	5.3	i	503.1	120.0	7.4%*	i
CC(SCC(=O)Nc1ccccc1)c1nc2ccccc2c(=O)[nH]1 (centres undefined)	-4.9	i	-17.4	i	245.7	104.5	x	x
CC(=O)c1ccc(OC(=O)C(CCS(C)(=O)=O)N2C(=O)c3ccccc3C2=O)cc1 (centres undefined)	-9.6	i	3.8	i	521.3	96.6	x	x
CC1(C(=O)Nc2ccc(S(=O)(=O)Nc3ncccn3)cc2)CCCC1	x	x	x	x	387.9	89.8	x	x
CCCn1c(C)cc(=O)c2cc(NC(=O)c3ccccn3)ccc21	-9.4	-5.1*	-10.5	i	300.9	94.8	52.9%*	2.79*
Cc1c(O)cc2n(c1=O)-c1ccc(Cl)cc1C2(C)C	-0.4	i	-7.2	i	198.3	94.7	x	x
CCSc1nnc(-c2cccc(S(=O)(=O)N(C)C)c2)n1-c1cc(OC)ccc1OC	13.6	i	2.6	i	431.8	101.4	x	x
CCOC(=O)c1c(NC(=O)CSc2ncn[nH]2)sc(C)c1C	-6.5	-6.72*	-1.5	i	122.5	103.3	i	i
COc1ccc(Cl)cc1NC(=O)C1CCCN(c2ncnc3c2nc2n3CCCCC2)C1 (centres undefined)	-6.2	-5.19*	-0.8	i	235.5	102.2	57.5%*	i
C[C@H](NC(=O)OC(C)(C)C)c1nnc(SCC(=O)c2ccc(Cl)cc2)o1	-8.3	-5.29*	-2.7	i	153.3	110.7	68.8%*	i
CCOC(=O)CN1C(=O)C(CC)Oc2ccc(Cl)cc21 (centres undefined)	7.8	i	-10.6	i	333.7	113.6	x	x
CCC(NC(=O)CCc1nnc(-c2cc(C)on2)o1)C12CC3CC(CC(C3)C1)C2 (centres undefined)	5.5	-7.89*	-8.7	i	37.6	112.2	44.4%*	i
Cc1cccc(C(=O)Nc2sc(-c3ccccc3)cc2C(=O)O)c1	-8.8	-6.33*	-3.7	i	144.0	89.8	52.8%*	i
O=[N+]([O-])c1cccc(CNC2CCCCCC2)c1	6.1	i	-10.4	i	186.5	x	x	x
OCC1OC(n2cnc3c(/C=C(\O)c4ccccc4)ncnc32)C(O)C1O (centres undefined)	x	x	x	x	x	87.1	x	x
CCC(CC)Nc1ccc(C(CC(N)=O)NC(=O)c2ccccc2)cc1[N+](=O)[O-] (centres undefined)	-11.5	-5.07*	-3.3	i	737.5	96.5	41.2%*	i
NC(=O)CC(NC(=O)c1ccc(Br)cc1)c1ccc(N2CCCCCCC2)c([N+](=O)[O-])c1 (centres undefined)	-8.2	-5.34*	-3.8	i	267.8	103.8	65.1%*	i
CCCn1c(SCC(=O)Nc2ccc3c(c2)OCCO3)n[nH]c1=O	x	x	x	x	x	101.3	x	x
SMILES	GPR7 antagonist	CHT block	pCIP destab	CHT allo act	T cell modulator	Pemphigus Ab inh	CHT inh conf	HEK293 MPD ctr
CN(C(=O)c1cc2c(cc1Br)OCO2)c1cccc2ccccc12	x	x	x	x	x	103.2	x	x
O=C(CSc1n[nH]c(-c2ccccc2)n1)Nc1ncc(Br)cc1Br	-17.9	-6.53*	2.3	i	190.2	92.7	56.7%*	i
N#Cc1ccc(C2=NC(C(F)(F)F)(C(F)(F)F)c3c(n(Cc4ccco4)c(=O)[nH]c3=O)N2)cc1	-14.7	-10.8*	-17.4	i	329.0	96.9	56.5%*	i
O=S(=O)(Nc1nc2ccccc2s1)c1ccc(Br)s1	-8.0	-7.12*	-0.1	i	326.1	109.5	69.4%*	i
Cc1c(NC(=O)CSc2nnc(C(C)Oc3ccc(Cl)cc3)n2-c2ccccc2)c(=O)n(-c2ccccc2)n1C (centres undefined)	-10.3	-10*	-19.5	i	220.5	97.5	21.8%*	i
O=C(CCc1ccccc1)Nc1ccncc1	-4.6	i	-13.5	i	508.8	99.8	x	x
Cc1cc(C)cc(NC(=O)c2ccc(N3C(=O)C4CCCCC4C3=O)cc2)c1 (centres undefined)	-15.3	-5.52*	-1.9	i	258.9	105.0	64.6%*	i
CC(NC(=O)/C=C/c1ccccc1)c1ccccc1 (centres undefined)	4.4	-5.44*	-8.8	i	138.8	93.4	i	i
C=CCc1ccc(OCC(O)CN2CCC(Cc3ccccc3)CC2)c(OC)c1 (centres undefined)	3.4	-7.24*	-15.9	i	158.7	104.3	31.1%*	i
COc1ccc(C(=O)NC(=S)NNC(=O)c2ccc(C)cc2)cc1	x	-7.2*	x	i	406.4	x	48.7%*	i
O=C(NCCCN1CCOCC1)c1ccc(Cl)c(S(=O)(=O)N2CCCCCC2)c1	-4.6	-8.28*	0.1	i	472.1	101.3	36.5%*	i
Cc1ccccc1CNc1ccc(C(CC(N)=O)NC(=O)c2ccccc2)cc1[N+](=O)[O-] (centres undefined)	x	-5.39*	0.4	i	478.6	105.5	i	i
CC(C)(C)OC(=O)N1CCC(CC2CC(c3ccccc3)=NO2)(C(=O)NCc2ccccc2)CC1 (centres undefined)	x	i	x	i	418.1	129.7	x	x
COc1cc(C2c3cc4c(cc3OC(NCc3ccccc3)C2C)OCO4)cc(OC)c1OC (centres undefined)	x	x	x	x	x	98.7	x	x
CCCCOc1ccc(C(=O)NCC(=O)OC2CCOC2=O)cc1 (centres undefined)	-0.8	-4.98*	-11.7	i	471.5	x	i	i
